Experimental data published in ChEMBL document CHEMBL4725242, “Discovery of GS-9688 (Selgantolimod) as a Potent and Selective Oral Toll-Like Receptor 8 Agonist for the Treatment of Chronic Hepatitis B” (J Med Chem, 2020).
Active and inactive are the calls of the source.

Assays:
[1] = target: T1, Toll-like receptor 8 (Homo sapiens) (UniProt Q9NR97); test: Agonist activity at human TLR8 expressed in HEK293 cells assessed as increase in NF-kappaB activation incubated for 24 hrs by quanti-blue SEAP reporter gene assay; type: cell-based; conditions: filed as agonist
T1 sequence (whole entry): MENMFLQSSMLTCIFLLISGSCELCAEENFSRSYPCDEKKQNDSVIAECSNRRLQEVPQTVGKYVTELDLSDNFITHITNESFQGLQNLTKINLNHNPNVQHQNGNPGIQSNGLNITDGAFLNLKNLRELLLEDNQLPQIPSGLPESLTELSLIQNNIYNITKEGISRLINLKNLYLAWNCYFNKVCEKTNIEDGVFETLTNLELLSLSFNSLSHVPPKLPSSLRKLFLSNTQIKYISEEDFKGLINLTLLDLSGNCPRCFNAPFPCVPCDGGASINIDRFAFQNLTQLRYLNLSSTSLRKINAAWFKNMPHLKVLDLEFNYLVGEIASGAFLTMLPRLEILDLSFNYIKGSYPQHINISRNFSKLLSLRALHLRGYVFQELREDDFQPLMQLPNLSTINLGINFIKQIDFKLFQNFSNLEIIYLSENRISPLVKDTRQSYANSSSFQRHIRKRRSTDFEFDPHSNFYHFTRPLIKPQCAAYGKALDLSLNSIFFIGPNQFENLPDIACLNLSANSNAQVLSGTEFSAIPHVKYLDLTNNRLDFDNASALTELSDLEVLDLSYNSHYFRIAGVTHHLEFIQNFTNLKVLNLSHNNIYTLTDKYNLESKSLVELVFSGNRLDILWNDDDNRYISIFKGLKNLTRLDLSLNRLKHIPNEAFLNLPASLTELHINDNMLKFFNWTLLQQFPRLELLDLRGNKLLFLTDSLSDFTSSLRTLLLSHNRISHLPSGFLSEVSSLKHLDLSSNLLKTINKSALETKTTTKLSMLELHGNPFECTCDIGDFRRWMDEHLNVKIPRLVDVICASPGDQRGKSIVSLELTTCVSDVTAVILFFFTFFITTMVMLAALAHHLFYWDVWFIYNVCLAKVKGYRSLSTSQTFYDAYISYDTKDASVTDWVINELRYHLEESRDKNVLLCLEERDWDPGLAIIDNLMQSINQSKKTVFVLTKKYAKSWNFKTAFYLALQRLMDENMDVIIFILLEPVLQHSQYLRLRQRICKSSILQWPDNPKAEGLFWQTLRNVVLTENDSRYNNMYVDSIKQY
How it was run: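 HEK293 cells stably expressing human TLR8 reporter. Value taken as the minimum effective concentration (MEC), defined as the concentration giving a 3-fold increase in reporter signal above background.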

[2] = target: T2, C-type lectin domain family 7 member A (Homo sapiens) (UniProt Q9BXN2); test: Agonist activity at human Dectin1b expressed in HEK293 cells assessed as increase in NF-kappaB activation up to 10 uM incubated for 24 hrs by quanti-blue SEAP reporter gene assay; type: cell-based; conditions: dose microM <=10, time 24.0 hrs
T2 sequence (whole entry): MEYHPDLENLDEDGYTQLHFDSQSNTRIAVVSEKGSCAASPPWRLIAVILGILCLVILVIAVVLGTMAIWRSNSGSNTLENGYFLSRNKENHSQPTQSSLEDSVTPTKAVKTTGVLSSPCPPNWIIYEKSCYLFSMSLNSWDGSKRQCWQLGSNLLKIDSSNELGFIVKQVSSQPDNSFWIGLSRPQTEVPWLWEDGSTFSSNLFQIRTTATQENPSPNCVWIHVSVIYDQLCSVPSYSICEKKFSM
How it was run: (§1)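 HEK293 cells stably expressing individual human TLRs or other innate immune receptors, used as reporter gene assays. Minimum effective concentration defined as the level giving a 3-fold rise over background.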

[3] = Immunomodulatory activity in human primary hepatocytes infected with HBV assessed as stimulation of CD8+T cell response to virus by measuring decrease in HBeAg production treated with media from PBMC stimulated with 10 nM compound for 10 days relative to control; type: functional; design: scale not given: the % may be the effect or the level left; conditions: time 10 day
[4] = target: T2, C-type lectin domain family 7 member A (Homo sapiens); test: Agonist activity at human Dectin1a expressed in HEK293 cells assessed as increase in NF-kappaB activation up to 10 uM incubated for 24 hrs by quanti-blue SEAP reporter gene assay; type: cell-based; conditions: dose microM <=10, time 24.0 hrs; how it was run: as §1
[5] = Drug metabolism in human hepatocytes assessed as glucuronidation; type: ADME, cell-based, Hepatocyte
[6] = target: Toll-like receptor 5 (Homo sapiens) (UniProt O60602); test: Agonist activity at human TLR5 expressed in HEK293 cells assessed as increase in NF-kappaB activation up to 10 uM incubated for 24 hrs by quanti-blue SEAP reporter gene assay; type: cell-based; conditions: dose microM <=10, time 24.0 hrs; how it was run: as §1
[7] = Half life in Sprague-Dawley rat at 1 mg/kg, iv administered as 30 mins infusion by HPLC-MS analysis; type: ADME, organism-based; conditions: in vivo
How it was run: (§2)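 30-min intravenous infusion: Sprague Dawley rats 1 mg/kg, beagle dogs 0.25 mg/kg, cynomolgus monkeys 0.1 mg/kg; n = 3 per species, reported as mean ± SD.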

[8] = Immunomodulatory activity in human primary hepatocytes infected with HBV assessed as stimulation of CD8+T cell response to virus by measuring decrease in HBV DNA production treated with media from PBMC stimulated with 10 nM compound for 10 days relative to control; type: functional; design: scale not given: the % may be the effect or the level left; conditions: time 10 day
[9] = Immunomodulatory activity in human primary hepatocytes infected with HBV assessed as stimulation of CD8+T cell response to virus by measuring decrease in HBV RNA production treated with media from PBMC stimulated with 10 nM compound for 10 days by PCR analysis relative to control; type: functional; design: scale not given: the % may be the effect or the level left; conditions: time 10 day
[10] = Volume of distribution at steady state in Beagle dog at 0.25 mg/kg, iv administered as 30 mins infusion by HPLC-MS analysis; type: ADME, organism-based, Canis lupus familiaris; conditions: in vivo, read-out: Vdss; how it was run: as §2
[11] = Clearance in dog hepatic microsomes at 2 uM measured up to 60 mins in presence of NADPH generating system by LC-MS/MS analysis; type: ADME, Canis lupus familiaris, Microsome; conditions: liver microsomes
[12] = Dissociation constant, pKa of the compound; type: physicochemical
[13] = Clearance in Beagle dog at 0.25 mg/kg, iv administered as 30 mins infusion by HPLC-MS analysis; type: ADME, organism-based, Canis lupus familiaris; conditions: in vivo; how it was run: as §2
[14] = Clearance in cynomolgus monkey at 0.1 mg/kg, iv administered as 30 mins infusion by HPLC-MS analysis; type: ADME, organism-based, Macaca fascicularis; conditions: in vivo; how it was run: as §2
[15] = Apparent permeability across apical to basolateral side in human Caco2 cells measured after 1 to 2 hrs by LC-MS/MS analysis; conditions: Caco-2
[16] = Cmax in cynomolgus monkey at 3 mg/kg, po administered via gavage by HPLC-MS analysis; type: ADME, organism-based, Macaca fascicularis; design: route oral, dose 3 mg/kg; conditions: in vivo
How it was run: (§3)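 Oral dosing in 2% ethanol/40% PEG 300/58% 0.01N HCl: Sprague Dawley rats 5 mg/kg, beagle dogs 0.5 mg/kg, cynomolgus monkeys 3 mg/kg.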

[17] = Clearance in human hepatic microsomes at 2 uM measured up to 60 mins in presence of NADPH generating system by LC-MS/MS analysis; type: ADME, Microsome; conditions: liver microsomes
[18] = Oral bioavailability in Sprague-Dawley rat at 5 mg/kg administered via gavage by HPLC-MS analysis; type: ADME, organism-based; conditions: in vivo; how it was run: as §3
[19] = Half life in Beagle dog at 0.25 mg/kg, iv administered as 30 mins infusion by HPLC-MS analysis; type: ADME, organism-based, Canis lupus familiaris; conditions: in vivo; how it was run: as §2
[20] = AUC (infinity) in Sprague-Dawley rat at 5 mg/kg, po administered via gavage by HPLC-MS analysis; type: ADME, organism-based; design: time infinity, route oral, dose 5 mg/kg; conditions: in vivo; how it was run: as §3

Chain of Toll-like receptor 5 (Homo sapiens) (O60602 whole entry, the tested form may be a part): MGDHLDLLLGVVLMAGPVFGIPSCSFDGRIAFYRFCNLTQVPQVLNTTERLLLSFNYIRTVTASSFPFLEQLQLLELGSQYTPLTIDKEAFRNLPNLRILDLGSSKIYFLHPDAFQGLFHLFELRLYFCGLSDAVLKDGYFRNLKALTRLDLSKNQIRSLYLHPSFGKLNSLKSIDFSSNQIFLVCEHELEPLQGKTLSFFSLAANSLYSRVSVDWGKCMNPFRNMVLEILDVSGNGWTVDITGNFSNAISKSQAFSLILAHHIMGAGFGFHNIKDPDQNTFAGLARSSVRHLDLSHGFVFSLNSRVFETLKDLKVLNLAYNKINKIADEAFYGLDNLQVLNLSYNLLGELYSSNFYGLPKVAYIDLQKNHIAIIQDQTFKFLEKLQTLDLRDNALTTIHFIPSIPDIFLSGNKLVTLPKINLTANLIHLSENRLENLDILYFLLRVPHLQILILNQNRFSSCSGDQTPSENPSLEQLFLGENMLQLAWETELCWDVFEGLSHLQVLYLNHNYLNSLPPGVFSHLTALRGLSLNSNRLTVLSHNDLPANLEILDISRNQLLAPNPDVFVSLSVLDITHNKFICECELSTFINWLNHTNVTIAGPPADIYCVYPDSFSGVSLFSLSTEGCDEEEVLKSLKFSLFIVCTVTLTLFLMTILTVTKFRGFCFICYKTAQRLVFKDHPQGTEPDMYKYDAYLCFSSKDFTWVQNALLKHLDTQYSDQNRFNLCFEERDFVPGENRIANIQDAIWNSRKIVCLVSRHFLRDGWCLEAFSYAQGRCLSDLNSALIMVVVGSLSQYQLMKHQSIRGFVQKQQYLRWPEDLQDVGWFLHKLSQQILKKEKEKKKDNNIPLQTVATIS

MEC [1]: 49 nM
Activity [2]: inactive
Activity [4]: inactive
Drug metabolism [5]: Metabolite_Detected
Activity [6]: inactive
half-life [7]: 1.45 h
Vd [10]: 1.01 L/kg
CLhep predicted at 2 µM [11]: 28.3 mL/min/kg
pKa [12]: 6.3
clearance [13]: 20 mL/min/kg
clearance [14]: 103 mL/min/kg
Papp A→B [15]: 7.9 ×10⁻⁶ cm/s
Cmax [16]: 1.2 nM
CLhep predicted at 2 µM [17]: 16.7 mL/min/kg
bioavailability [18]: 8.8%
half-life [19]: 1.32 h
AUC(0-inf) [20]: 0.827 µM·h
SMILES: CCCC[C@](C)(CO)Nc1nc(N)nc2cc(F)cnc12 [SELGANTOLIMOD]
Activity [3]: >50%
Activity [8]: >50%
Activity [9]: >50%
